ChEMBL document CHEMBL4513216, “Probing the Open Global Health Chemical Diversity Library for Multistage-Active Starting Points for Next-Generation Antimalarials” (ACS Infect Dis, 2020)

assay: Toxicity liver stage against HepG2, at 10uM; type: cell-based; set-up: test concentration 10 uM, cell line HepG2-A16-CD81EGFP; settings: human, HepG2-A16-CD81EGFP cells; read-out: INHIBITION
Summary of the method: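 Uninfected HepG2-A16-CD81EGFP cells, 3 × 10^3 per well, 1536-well, plated on prespotted compound at 10 μM final, parasite-free screening media added to match infected plates; puromycin 10 μM positive, DMSO 0.5% negative; run in parallel with 48 h PbLuc assay at 37 °C, 5% CO2; viability by CellTiter-Glo luminescence, normalized to controls.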

| Compound | cytotoxicity at 10 µM |
| --- | --- |
| CC[C@H]1CN2CC[C@H]1C[C@@H]2CNC(=O)Nc1ccccc1 | -0.989% |
| CCOC(=O)[C@@H]1[C@@H](c2ccccc2)CN2CCN(C(=O)N(C)C)C[C@H]12 | 14.8% |
| CC(O)CN1CC(C)(C)CN(C(=O)CCc2ccccc2)CC1=O (centres undefined) | -0.321% |
| CC(C)COC(=O)N1CC(=O)N(Cc2ccc(Cl)cc2)CC(O)C1 (centres undefined) | -0.947% |
| COc1ccc2nnc(CCCC(=O)NCCc3ccncc3)n2n1 | -10% |
| CCOC(=O)c1sc(NC(=O)CN2C(=O)CCC2=O)c(C#N)c1C | -6.93% |
| O=S(=O)(NCC1(O)CCCC1)c1ccccc1Br | -3.87% |
| N#Cc1ccc(C(=O)N2CCC(Oc3ccc(C#N)cn3)CC2)cc1 | 7.92% |
| CC(=O)N1CCC2(CC1)CN(C(=O)c1ccc3c(c1)OCO3)C2 | 6.71% |
| CN(C)C(=O)CN1CCC2(CCN(S(=O)(=O)C3CC3)CC2)C1=O | 6.32% |
| Cc1noc(C2CCC3(CCN(C(=O)C4CCOCC4)CC3)O2)n1 (centres undefined) | 7.16% |
| O=C(CCn1ccc2ccc(F)cc21)/N=c1\[nH]nc(C2CCCO2)s1 (centres undefined) | -0.0308% |
| Cc1c(C)n(-c2ccccn2)c2nc3c(c(N)c12)CCCCC3 | 6.1% |
| Cc1c(Br)cnn1CCC(=O)N(C)Cc1c(Cl)cnn1C | -13.7% |
| CNC(=O)C1(c2cnccn2)CCCN1C(=O)c1cccnc1OC (centres undefined) | -8.55% |
| COCC(=O)N1CCN(c2cc(C)nc(C3CCCN3C(C)=O)c2)CC1 (centres undefined) | 1.86% |
| O=C(COc1cccc(F)c1)N1C[C@@H](O)[C@H](N2CCOCC2)C1 | 6.02% |
| COc1cc2nc3n(c(=O)c2cc1OC)CCN(C(=O)C(C)(C)C)CC3 | -13.5% |
| OC1CCN(Cc2c(-c3ccco3)[nH]c3ncccc23)CC1 | -1.58% |
| CCc1cc(C(=O)N2CCc3nc4c(C)csc4c(=O)n3CC2)on1 | -14.9% |
| CN(c1ccncn1)C1CC2(CCN(C(=O)c3cncs3)C2)C1 (centres undefined) | -8.13% |
| CC(=O)N1CCCN(Cc2ccon2)c2ccccc21 | 0.616% |
| CCN(CC)S(=O)(=O)NC(C)C(=O)N(C)C (centres undefined) | 9.55% |
| O=C(c1ccc2[nH]cnc2c1)N1CCC(COc2ccccn2)CC1 | -2.91% |
| CC(C)(C(=O)NCCCc1nc2ccccc2[nH]1)n1cc(Cl)cn1 | 4.05% |
| COCCOc1ccc(S(=O)(=O)Nc2cccnc2O)cc1C | 4.68% |
| Cc1cnn(C2CCCN(C(=O)c3cc(-c4ccccc4C)n[nH]3)C2)c1 (centres undefined) | -9.66% |

| Compound | cytotoxicity at 10 µM |
| --- | --- |
| O=C(NC1CCCN(Cc2c(F)cccc2F)C1)c1cc[nH]n1 (centres undefined) | 5.72% |
| CN(C)c1cc2c(nn1)CCN(C(=O)c1cc3c(s1)CCOC3)C2 | 2.35% |
| O=C(c1cnc(NCC2CCCO2)c(Cl)c1)N1CCCCC1 (centres undefined) | 0.139% |
| O=C1CSCN1CC(=O)N1CCCC1c1nc2ccccc2s1 (centres undefined) | -12.7% |
| COc1ccc(C(CC(=O)O)NC(=O)c2cc(C)on2)cc1 (centres undefined) | 5.12% |
| COc1cccc(S(=O)(=O)CCN2CCCC2c2ccc[nH]2)c1 (centres undefined) | -3.89% |
| O=C(c1ccccc1F)N1CCN(CCCn2cncn2)CC1 | 2.99% |
| Cc1cc(CC(=O)NCC(O)c2ccc(OC(F)F)cc2)n[nH]1 (centres undefined) | -0.988% |
| CC1CCN(C(CNC(=O)Cn2cccn2)c2cccs2)CC1 (centres undefined) | -16% |
| Cc1nc(CN2CCC(CNC(=O)NCCC3CCC3)CC2)oc1C | -0.5% |
| COCCCN(CCOC)C(=O)Nc1ccccc1-n1cccn1 | 1.51% |
| CCn1cc(NC(=O)NC(CO)Cc2c[nH]c3ccccc23)cn1 (centres undefined) | -7.03% |
| Cn1cnc2c1CCN(CCOc1ccc3c(c1)CCC(=O)N3)C2 | -4.48% |
| Cc1cncc(C(=O)N2CCCCC2c2nc[nH]n2)c1 (centres undefined) | -0.229% |
| Cn1c(CCNc2nccnc2C#N)nc2cc(Cl)ccc21 | -6% |
| COCC(C)(CCO)NC(=O)Nc1cccc(Br)c1C (centres undefined) | 10.5% |
| Cc1cc(NC(=O)NCC2(O)CCCC2)ccn1 | -6.36% |
| Cc1nnnn1-c1cc(NCc2cc(C#N)ccc2F)ccc1F | 0.685% |
| Cc1ccc(S(=O)(=O)N2CCN(Cc3ccncc3)CC2)c(Cl)c1 | -0.147% |
| COc1cccc(C(=O)N2CCN(CC(O)c3ccccc3)CC2)c1 (centres undefined) | -46.7% |
| COc1ccccc1CC(=O)NC(CC(=O)O)c1ccc(F)cc1 (centres undefined) | -4.24% |
| CCN1C[C@@H]2CN(C(=O)c3cccn3C)C[C@@H]2C1=O | -96.1% |
| Cn1cc(C[C@H]2[C@H](N3CCOCC3)CCN2C(=O)c2ccoc2)cn1 | -81.5% |
| COCC(=O)N1CCCN(Cc2cc(O)c3ccccc3n2)CC1 | 4.02% |
| Cc1nn(C)c2nc(N3CCNC(=O)C3Cc3ccccc3)sc12 (centres undefined) | -2.32% |
| CCC(=O)N1CCN(S(=O)(=O)c2cccc(F)c2)[C@H]2CS(=O)(=O)C[C@H]21 | -52% |
| Cc1ccc(OC[C@@H]2CNC[C@H](C(=O)NCC3CCCO3)C2)cn1 (some centres undefined) | -8.14% |

| Compound | cytotoxicity at 10 µM |
| --- | --- |
| COCCN(C)C[C@@H]1CN(c2nc(C)cc(C)n2)C[C@@H]1CO | -10.3% |
| Cc1cc(NC(C)c2nncn2C2CCCC2)n2nc(C)c(C)c2n1 (centres undefined) | 13.7% |
| Cc1nc(C(=O)N2CCCCC2c2ccc(CN(C)C)cc2)c(C)o1 (centres undefined) | -2.32% |
| CC(C)(C)CCN1CCC(c2nnc(Cn3cccn3)n2C2CC2)CC1 | 8.19% |
| CN(Cc1noc2c1CCCC2)C(=O)C1Cc2ccccc2CN1C (centres undefined) | 4.74% |
| O=C(CC1=CSC2=NCCCN12)N1CCCCC1c1cccc(F)c1 (centres undefined) | -160% |
| CC1(C)CN(Cc2c[nH]c(CC3CCCC3)n2)CC[C@]1(C)O | 2.74% |
| O=c1[nH]c(-c2ccncc2)nc2c1CCN(S(=O)(=O)N1CCCC1)C2 | 6.04% |
| CCc1nc(CCn2ccc3nc(OC)c(C#N)cc3c2=O)no1 | 3.57% |
| Cc1nc(N)nc(C)c1Cc1nc(C2CC2)n[nH]1 | -9.44% |
| CCC(NC(=O)c1nn(C)cc1C(=O)O)c1ccc(C)cc1C (centres undefined) | -8.66% |
| CCCn1cc2c(C(F)F)cc(SCC(=O)O)nc2n1 | -10.9% |
| COc1ccc(-c2nonc2N)cc1 | -7.97% |
| Cc1csc(N2CCN(CC(=O)N3CCCC3)CC2C)n1 (centres undefined) | -0.456% |
| COc1ccc(NC(=O)N2CCCCCC2c2ccncc2)cn1 (centres undefined) | 5.55% |
| CC(C)CN1C(=O)C2(CCN(Cc3ccsc3)C2)c2ccccc21 (centres undefined) | 15.7% |
| CC(C)Nc1ncnc2c1CCN(C(=O)c1ccccc1F)CC2 | -86.7% |
| CN(C)Cc1cc(=O)n2c(n1)CN(C(=O)c1ccc[nH]1)CCC2 | -123% |
| CO[C@@H]1CCN(Cc2nccn2C)[C@H]1Cc1cccnc1 | -71.5% |
| Cn1cc(CN2CCCC3(COCCN(c4cccnc4)C3)C2)cn1 (centres undefined) | -75.6% |
| O=C(NCC1CC1)[C@@H]1CC[C@@H]2[C@@H](CCN2Cc2ccc(F)c(F)c2)O1 | 8.33% |
| CCN1C[C@H]2[C@@H](C1)N(S(=O)(=O)c1ccccc1F)CC[C@H]2OC | -74.1% |
| Cn1ccc(C(=O)N2C[C@@H]3CCN(c4cccnc4)C[C@@H]3C2)n1 | -106% |
| Cc1ccc(N2CCN(C(=O)CN3C[C@H]4CC[C@@H]3C4)CC2=O)cc1 | -1.41% |
| Cc1ccc(OCc2occc2C(=O)N2C[C@@H]3C(CN(C)C)[C@@H]3C2)cc1 (some centres undefined) | -1% |
